# Measured values reported in article PMC2842456 (ACS chemical biology, 2010).
# B1: SUMO without an attached peptide: yeast SUMO with no attached peptide (protein, UniProt Q12306 2-98, looked up)
# Ubiquitin-like protein SMT3: SDSEVNQEAKPEVKPEVKPETHINLKVSDGSSEIFFKIKKTTPLRRLMEAFAKRQGKEMDSLRFLYDGIRIQADQTPEDLDMEDNDIIEAHREQIGG
# System: wild-type clamp sensor
# Assay type: binding
# Conditions: ligand titration with wild-type clamp sensor (Figure 2F)
# Procedure, shortened: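 CyPet–clamp–YPet fusion, expressed in E. coli BL21(DE3) and Ni-affinity purified, used at 140 nM unless noted. Titrated with SUMO fusions (target-peptide fusion, bare SUMO, unrelated-peptide fusion). Samples were degassed, then incubated 30 min at 25 °C in the dark. Excitation 415 nm; FRET ratio taken as 527/475 nm emission, plotted against ligand concentration.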
row,Molecule,Effect on the FRET ratio of the wild-type sensor (in words)
1,GGDVHVNATYVNVKSVA [SUMO fused with an unrelated peptide],no significant effect on the FRET ratio
2,B1,no significant effect on the FRET ratio
